Here are results for 15 molecules from ChEMBL document CHEMBL4765423, “Antikinetoplastid SAR study in 3-nitroimidazopyridine series: Identification of a novel non-genotoxic and potent anti-T. b. brucei hit-compound with improved pharmacokinetic properties” (Eur J Med Chem, 2020).

pEC50: −log10 of the molar value.

Series [1] concerns Trypanosoma brucei brucei. In words: Antitrypanosomal activity against bloodstream form Trypanosoma brucei brucei AnTat 1.9 trypomastigotes assessed as reduction in parasite viability incubated for 69 hrs by Alamar Blue dye based assay. It is filed as functional, organism-based. The note with it: AnTat 1.9, 69 h. A digest of the protocol:
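BSF parasites were cultured in MEM/Baltz medium with 20% heat-inactivated horse serum, mercaptoethanol, L-cysteine and bathocuproine, at 37 °C and 5% CO₂. Cells were seeded at 2000 parasites/100 µL with compound from DMSO, in duplicate, for 69 h. Alamar Blue was added for 5 h and fluorescence read (ex 530/em 590 nm). EC50 came from non-linear regression over three independent experiments.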
A general note: Resazurin is reduced to fluorescent resorufin, in cell work by metabolically active cells.

The subject of series [2] is Leishmania infantum. In words: Antileishmanial activity against Leishmania infantum MHOM/MA/67/ITMAP-263 axenic amastigotes assessed as inhibition of parasitic metabolic activity incubated for 48 hrs by steady Glow reagent based luminescence assay. It is filed as functional, organism-based. Particulars: MHOM/MA/67/ITMAP-263, 48 h. The essentials: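 Luciferase-expressing promastigotes were acidified (pH 5.4, 24 h, 24 °C) and then held 24 h at 37 °C to give axenic amastigotes. These were used at 2×10⁶/mL with compound (DMSO <0.5%), in duplicate, for 48 h at 37 °C. Luciferase luminescence was read. EC50 came from non-linear regression, as the mean of three independent experiments.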

Series [3] in a line: Selectivity index, ratio of CC50 for human HepG2 cells to EC50 for Trypanosoma brucei brucei trypomastigotes AnTat 1.9. It is filed as toxicity. The note with it: read-out: Ratio CC50/EC50.
Series [4] concerns Leishmania donovani. In words: Antileishmanial activity against Leishmania donovani MHOM/IN/00/DEVI promastigotes assessed as inhibition of parasitic metabolic activity measured after 72 hrs by MTT assay. It is filed as functional, organism-based. The essentials:
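Log-phase promastigotes at 10⁶/mL were grown in Schneider's medium with 20% FCS at 27 °C. Compound was added from DMSO stock (final <0.5% v/v), in duplicate, for 72 h. Metabolic activity was read by MTT (4 h, 27 °C) and absorbance at 570 nm. EC50 came from non-linear dose-response regression, as the mean of ≥3 independent experiments.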
(Formazan colour is commonly taken as a measure of viable cells.)

A short description of series [5]: Cytotoxicity against human HepG2 cells assessed as reduction in cell viability after 72 hrs by MTT assay. The series is classed as cell-based. A digest of the protocol:
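MTT was applied at 0.5 mg/mL for 2 h, formazan was dissolved in DMSO, and absorbance read at 570 nm with a 630 nm reference. Doxorubicin was the positive control. CC50 was taken from the dose-response curve, as the mean of three experiments.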

Series [6] is described as follows: Selectivity index, ratio of CC50 for human HepG2 cells to EC50 for antileishmanial activity against Leishmania donovani MHOM/IN/00/DEVI promastigotes. It is filed as toxicity. The note with it: read-out: Ratio CC50/EC50.
Series [7] in a line: Selectivity index, ratio of CC50 for human HepG2 cells to EC50 for antileishmanial activity against Leishmania infantum MHOM/MA/67/ITMAP-263 axenic amastigotes. It is filed as toxicity. Particulars: read-out: Ratio CC50/EC50.
The nature of series [8]: Electrochemical behavior of the compound assessed as redox potential corrected toward normal hydrogen electrode by cyclic voltammetry.

Turning to `O=[N+]([O-])c1c(CS(=O)(=O)C2CCCCC2)nc2c(Br)cc(Cl)cn12`, the pEC50 in series [1] was 6.30; in series [2], below 4.00; in series [4] it was 6.05. For the same molecule, the selectivity ratio in series [3] is above 31.2; in series [6], above 17.3. Also, the CC50 at 72 h in series [5] is above 15.6 µM.
Turning to `O=[N+]([O-])c1c(CO)nc2c(Sc3ccc(Cl)cc3)cc(Cl)cn12`, the pEC50 in series [1] was below 4.30; in series [2], 5.10; in series [4], 5.40. For the same molecule, the CC50 at 72 h in series [5] is above 15.6 µM. In addition, the values for the selectivity ratio in series [6] and in series [7] were above 3.9 and above 2, respectively.
With `Cc1cc(Br)c2nc(CS(=O)(=O)c3ccccc3)c([N+](=O)[O-])n2c1`, the pEC50 in series [1] is 5.92; in series [2] it was below 5.51; in series [4] it was 5.25. In addition, the figures for the selectivity ratio in series [3] and in series [6] were above 26 and above 5.6, respectively. The CC50 at 72 h in series [5] was above 31.2 µM. Also, the Activity in series [8] is -0.76 V.
On to `O=[N+]([O-])c1c(CS(=O)(=O)c2ccccc2)nc2c(Br)cc(C(F)(F)F)cn12`, for which the results for the pEC50 in series [1], in series [2] and in series [4] were 5.40, below 5.51 and 5.21, respectively. Also, the selectivity ratio in series [3] was above 3.9; in series [6], above 2.5. In addition, the CC50 at 72 h in series [5] is above 15.6 µM. Further, the Activity in series [8] is listed as -0.6 V.
Take `C[C@@H]1[C@H](O)[C@@H](C)/C=C/C=C/C=C/C=C/C=C/C=C/C=C/[C@H](O[C@@H]2O[C@H](C)[C@@H](O)[C@H](N)[C@@H]2O)C[C@@H]2O[C@](O)(C[C@@H](O)C[C@@H](O)[C@H](O)CC[C@@H](O)C[C@@H](O)CC(=O)O[C@H]1C)C[C@H](O)[C@H]2C(=O)O` [AMPHOTERICIN B]: the pEC50 in series [2] was 7.22.
In the case of `CS(=O)(=O)Cc1nc2c(Br)cc(Cl)cn2c1N`, the negative logarithm of the EC50 (pEC50) is 5.14 in series [1], below 4.00 in series [2] and below 4.90 in series [4]. Besides, the CC50 at 72 h in series [5] is above 125 µM.
`O=[N+]([O-])c1cnc2c(Br)cc(Cl)cn12`: the figures for the pEC50 in series [1], in series [2] and in series [4] were 6.40, 4.80 and 5.03, respectively. Besides, the selectivity ratio turned out to be 40.5 in series [3], 1.7 in series [6] and 1 in series [7]. For the same molecule, in series [5], the CC50 at 72 h came out at 16.2 µM.
As for `Cc1nc2c(Br)cc(Cl)cn2c1[N+](=O)[O-]`, the pEC50 in series [1] is below 4.30; in series [2] it was 4.49; in series [4], below 4.90. Moreover, in series [5], the CC50 at 72 h was above 125 µM. Also, in series [7], the selectivity ratio was above 3.9.
On to `O=[N+]([O-])c1c(CS(=O)(=O)c2ccccc2)nc2c(Sc3ccc(Cl)cc3)cc(C(F)(F)F)cn12`, for which the pEC50 in series [1] is 6.77; in series [4], 5.72. Moreover, the results for the selectivity ratio in series [3] and in series [6] were above 45.9 and above 4.1, respectively. Further, in series [5], the CC50 at 72 h was above 7.8 µM. The Activity in series [8] is -0.58 V.
For the molecule `CC1CS(=O)(=O)CCN1/N=C/c1ccc([N+](=O)[O-])o1` (configuration not stated) [NIFURTIMOX], the Activity in series [8] is -0.61 V.
Turning to `CSc1ccc(OCc2ncc([N+](=O)[O-])n2C)cc1` [FEXINIDAZOLE], the Activity in series [8] was -0.83 V.
On to `C[S+]([O-])Cc1nc2c(Br)cc(Cl)cn2c1[N+](=O)[O-]` (configuration not stated), for which the pEC50 in series [1] is 7.70. For the same molecule, the selectivity ratio in series [3] amounted to 2570. Also, the 50% cytotoxic concentration (CC50) at 72 h in series [5] is 51.4 µM.
On to `O=[N+]([O-])c1c(CSc2ccccc2)nc2c(Sc3ccc(Cl)cc3)cc(Cl)cn12`, for which the pEC50 in series [1] is below 4.30; in series [4], 5.13. For the same molecule, in series [5], the CC50 at 72 h is above 15.6 µM. Moreover, the Activity in series [8] is on record as -0.72 V. The selectivity ratio in series [6] is above 2.1.
`O=[N+]([O-])c1c(CO)nc2c(Br)cc(Cl)cn12`: the pEC50 was below 4.30 in series [1], 4.33 in series [2] and below 4.90 in series [4]. Further, the CC50 at 72 h in series [5] was above 125 µM. Moreover, in series [7], the selectivity ratio was above 5.4.
`Cc1nc2c(Sc3ccc(Cl)cc3)cc(Cl)cn2c1[N+](=O)[O-]`: the pEC50 in series [4] was below 4.90. The CC50 at 72 h in series [5] is above 7.8 µM. The Activity in series [8] is -0.79 V.

For orientation: pEC50 means the negative decadic logarithm of the EC50, by convention in mol/L. What is called CC50 is the concentration that lowers cell viability or growth by half.
